Bioassay records from PubChem.
MEKK2 WT-MEK5: modulators of MEK5 binding to wildtype MEKK2, primary screen, biochemical, multiplex bead flow cytometry, Alexa488-MEK5 | Mitogen-activated protein kinase kinase kinase 2 (Homo sapiens), Q9Y2U5 | Alexa488-MEK5 binding to MEKK2 WT; actives lie on both sides | 1.1% of 290,000 active | binding response (% of control), % at 10 µM; in the data active = binding response below about 67% or above about 130%
ABCG2 inh: ABCG2 efflux pump inhibitors, primary screen, multiplex with ABCB1, IgMXP3 cells, flow cytometry; 0.1% of 190,000 active; JC-1 efflux; AID 1325, 2008; Broad substrate specificity ATP-binding cassette transporter ABCG2 (Homo sapiens), Q9UNQ0; inhibition, % at 6.6 µM;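 active = inhibition above 80%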;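 note: 0% = DMSO and 100% = nicardipine control wells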
Target sequence (Q9UNQ0 whole entry, looked up): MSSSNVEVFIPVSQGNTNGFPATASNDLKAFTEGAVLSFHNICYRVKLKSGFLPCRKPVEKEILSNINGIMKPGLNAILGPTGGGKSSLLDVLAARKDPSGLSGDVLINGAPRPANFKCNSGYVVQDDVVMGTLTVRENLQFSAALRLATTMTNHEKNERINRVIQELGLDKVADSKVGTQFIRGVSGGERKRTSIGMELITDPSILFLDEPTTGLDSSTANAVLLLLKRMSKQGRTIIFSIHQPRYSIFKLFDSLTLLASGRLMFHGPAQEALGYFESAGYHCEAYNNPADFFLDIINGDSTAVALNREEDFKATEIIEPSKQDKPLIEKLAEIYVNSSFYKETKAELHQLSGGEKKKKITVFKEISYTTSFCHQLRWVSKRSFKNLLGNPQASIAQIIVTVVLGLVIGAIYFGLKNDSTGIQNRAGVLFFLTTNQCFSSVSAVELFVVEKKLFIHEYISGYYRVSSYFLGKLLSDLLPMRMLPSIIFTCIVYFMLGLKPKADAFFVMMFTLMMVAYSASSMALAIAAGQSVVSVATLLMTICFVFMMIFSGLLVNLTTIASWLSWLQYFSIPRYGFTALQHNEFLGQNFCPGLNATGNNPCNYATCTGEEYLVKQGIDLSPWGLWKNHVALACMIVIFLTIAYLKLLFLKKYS
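System: two drug-resistant human cell lines, ABCG2 and ABCB1; controls: nicardipine high and DMSO low controls; times: 10 min exposure at 25 °C with rotation, no wash; detection: flow cytometry of retained JC-1 fluorescence; read-out basis: percent efflux inhibition, scaled nicardipine 100% to DMSO 0%; doses: one concentration, 6.6 µM final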
MEKK3 PB1 HTS: modulators of MEKK3-MEK5 PB1 binding, primary screen, biochemical, wildtype MEKK3, multiplex bead flow cytometry, Alexa488-MEK5; Mitogen-activated protein kinase kinase kinase 3 (Homo sapiens), Q99759; bead-based flow cytometry, Alexa488-MEK5 binding to MEKK3; actives lie on both sides; 0 = blocked by unlabeled MEK5, 100 = vehicle; binding response (% of control), % at 10 µM; 1.4% of 290,000 active; AID 1529, 2009;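 active = binding response more than 3 SD above or below the average of its plate-row segment, actives on both sides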;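 note: Alexa488 bead fluorescence after subtracting the streptavidin-only scavenger bead signal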
MEKK2 mut-MEK5: MEK5 binding signal on mutant MEKK2 PB1, primary screen, biochemical, multiplex bead flow cytometry, Alexa488-MEK5; 0.35% of 290,000 active; percent response, % at 10 µM; Alexa488-MEK5 binding to MEKK2 mutant; AID 1530, 2009; in the data active = percent response above about 24%, passing the limit was not always enough
ABCB1 inh: ABCB1 efflux pump inhibitors, primary screen, cell-based, multiplex, flow cytometry, ABCG2 counter-screen | inhibition, % at 6.6 µM | AID 1326, 2008 | ATP-dependent translocase ABCB1 (Homo sapiens), P08183 | 0.067% of 190,000 active | CCRF-Adr cells, JC-1 efflux; in the data active = inhibition above about 40%;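 note: 0% = vehicle and 100% = reference inhibitor; higher value means more JC-1 retained so stronger ABCB1 efflux block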
MEKK2wt confirm: modulators of MEK5 binding to wildtype MEKK2, confirmation, biochemical, single concentration, multiplex bead flow cytometry; shares compounds with MEKK3 PB1 HTS; Alexa488-MEK5 binding to MEKK2 WT; actives lie on both sides; binding response (% of control), % at 10 µM; 2.4% of 5,900 active; AID 1892, 2009; in the data active = binding response below about 16% or above about 210%; inactive = in between
MEKK2mut confirm: mutant MEKK2 PB1-MEK5 binding signal retest – biochemical, single concentration, multiplex bead flow cytometry, confirmation. shares compounds with MEKK3 PB1 HTS. Alexa488-MEK5 binding to MEKK2 mutant. percent response, % at 10 µM. 2% of 5,900 active; in the data active = percent response mostly above about 71%, no sharp cut-off; inactive = mostly below about 38%;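 note: higher means compound restores mutant binding toward wildtype level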
MEKK3-MEK5 inh: MEKK3 wild-type PB1 binding to MEK5, inhibitors, confirmation, biochemical, bead multiplex flow cytometry, single concentration, wildtype; shares compounds with MEKK3 PB1 HTS; Alexa488-MEK5 binding to MEKK3; active compounds read low; binding response (% of control), % at 10 µM; 1.8% of 5,900 active; AID 1894, 2009;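 active = binding response below 72% of control, or above a set upper limit, though filed actives all read lower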;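 note: 100% = DMSO only wells and 0% = binding blocked by excess unlabeled MEK5; lower values mean stronger disruption of MEK5 binding to MEKK3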
Active calls of the source: *; . = no result shown; [ ] = dose if it differs, or a comment. An excerpt weighted towards active compounds, which were near 2.3% of everything screened.

SMILES	MEKK2 WT-MEK5	ABCG2 inh	MEKK3 PB1 HTS	MEKK2 mut-MEK5	ABCB1 inh	MEKK2wt confirm	MEKK2mut confirm	MEKK3-MEK5 inh
O=C(NNS(=O)(=O)c1ccccc1)c1cccs1	104	3	104	18	1	.	.	.
O=C(CN(CCc1ccccc1)C(=O)c1csnn1)NCc1ccc(F)cc1	102	.	104	8	.	.	.	.
Cc1nn(-c2ccccc2)c(C)c1/C=N/NC(=O)c1cccs1	100	9	133*	-1	1	104	1	104
CCN(CC)c1ccc(C(=O)NC(=S)N2CCN(Cc3ccc4c(c3)OCO4)CC2)cc1	107	4	145*	-1	1	101	0	102
COC(=O)C(C)N(C#N)c1nc(C)cc(C)n1 (configuration not stated)	117	1	131*	7	0	107	6	104
N#C/C(=C\c1ccccc1[N+](=O)[O-])C(=O)NCc1ccccc1	89	.	85	-19	.	.	.	.
O=C(COc1ccc2c(C(F)(F)F)cc(=O)oc2c1)NCc1cccs1	89	0	87	-4	0	.	.	.
CC1CCN(Cc2ccc(NC(=O)C3CCN(c4nnc(-n5cccc5)s4)CC3)cc2)CC1	231*	3	105	78*	1	186	62	108
O=C(COC(=O)CCc1c[nH]c2ccccc12)NCc1ccc(Cl)cc1	2.0*[inhibitor]	17	2.0*[inhibitor]	-1	1	101	-3	102
Nc1n[nH]c(-c2ccc(F)cc2)n1	98	0	97	-1	0	.	.	.
O=C(O)CC1(CC(=O)Nc2ccc(F)cc2F)CCCCC1	94	.	95	-2	.	.	.	.
CCCCc1ncc(CN2CCC(n3nccc3NC(=O)c3ccccc3Cl)CC2)[nH]1	106	.	91	-6	.	.	.	.
COC(=O)[C@H](Cc1ccccc1)NC(=O)C1(OC(C)=O)CC(OC(C)=O)C(OC(C)=O)C(OC(C)=O)C1 (some centres not stated)	104	.	99	1	.	.	.	.
O=C(Nc1cccc(-c2cccc(Cl)c2)c1)C1CCN(CC2CCOC2)CC1 (configuration not stated)	151*	.	108	41*	.	161	35	111
Cc1c(C(=O)NC2CCCc3ccccc32)oc2ccc(S(=O)(=O)N3CCCC3)cc12 (configuration not stated)	99	9	100	2	4	.	.	.
CCOc1cccc2sc(N(CCCN(C)C)C(=O)c3ccc(C(=O)c4ccccc4)cc3)nc12	161*	.	108	35*	.	154	23	105
CCOC(=O)N1CCN(S(=O)(=O)c2ccc(C(=O)N(CCCN(C)C)c3nc4ccc(Cl)cc4s3)cc2)CC1	153*	.	108	30*	.	132	15	103
CCOC(=O)c1sc2cc([N+](=O)[O-])cc(SCC(=O)OC)c2c1N	92	40	100	-1	3	.	.	.
CC(C)(C)OC(=O)N1CCN(c2ccc(NC(=O)c3ccco3)cc2)CC1	97	.	101	5	.	.	.	.
COc1ccc(C)cc1N(CC(=O)NCCSCc1cccc(Cl)c1)S(C)(=O)=O	110	.	108	3	.	.	.	.
COc1ccc(C(C(N)=O)c2ncc(C(F)(F)F)cc2Cl)cc1 (configuration not stated)	131	3	150*	7	1	106	4	105
